The results in this text go back to ChEMBL document CHEMBL1944597, “Synthesis and evaluation of non-basic inhibitors of urokinase-type plasminogen activator (uPA)” (Bioorg Med Chem, 2012).

The target of assay [1] is T1, Urokinase-type plasminogen activator (Homo sapiens, UniProt P00749). Put plainly: Inhibition of human uPA using pyroGlu-Gly-Arg-p-NA.HCl as substrate preincubated for 15 mins prior substrate addition measured for 10 mins by spectrophotometry.
The target of assay [2] is Tissue-type plasminogen activator (Homo sapiens, UniProt P00750). Put plainly: Inhibition of recombinant tPA using H-D-Ile-Pro-Arg-pNA.2HCl as substrate preincubated for 15 mins prior substrate addition measured for 10 mins by spectrophotometry. In short, it runs like this: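 Recombinant tPA, about 5 mU, in Tris buffer pH 8.3, with inhibitor at 0–250 µM final from DMSO stocks, preincubated 15 min at 37 °C. […] Initial rate came from 405 nm absorbance (0–0.25 AU, 10 min) at 37 °C, measured in duplicate. IC50 was the inhibitor level reducing activity to 50%.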

Another assay deals with Prothrombin (Homo sapiens, UniProt P00734). As to the kind of experiment: Inhibition of human plasma thrombin using pyroGlu-Pro-Arg-p-NA.HCl as substrate preincubated for 15 mins prior substrate addition measured for 10 mins by spectrophotometry. The procedure, abridged:
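Human plasma thrombin (about 5 mU) in Tris pH 8.3 was given a 15-min 37 °C preincubation with inhibitor at 0–250 µM final, from DMSO stocks. […] Absorbance at 405 nm gave the initial rate over 0–0.25 AU in 10 min, at 37 °C, in duplicate. IC50 was taken as 50% activity loss.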

The target in assay [3] is T1, Urokinase-type plasminogen activator. Put plainly: Competitive inhibition of human uPA using pyroGlu-Gly-Arg-p-NA.HCl as substrate preincubated for 15 mins prior substrate addition measured for 10 mins by spectrophotometry. In short, it runs like this:
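Human uPA (about 1 mU) in 50 mM Tris pH 8.8 at 37 °C. […] Initial rate taken over 0–0.25 absorbance units in 10 min. Duplicates; IC50 is the concentration giving 50% activity.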

In the next assay the target is Plasminogen (Homo sapiens, UniProt P00747). Put plainly: Inhibition of human plasma plasmin using pyroGlu-Pro-Arg-p-NA.HCl as substrate preincubated for 15 mins prior substrate addition measured for 10 mins by spectrophotometry. In short, it runs like this:
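Plasmin from human plasma, about 5 mU, in Tris buffer pH 7.4, preincubated 15 min at 37 °C with inhibitor (0–250 µM final, DMSO stocks). […] Initial rate was read at 405 nm (0–0.25 AU within 10 min) at 37 °C. Assays ran in duplicate, and IC50 was the concentration halving activity.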

The target of assay [4] is T1, Urokinase-type plasminogen activator. As to the kind of experiment: Non-competitive inhibition of human uPA using pyroGlu-Gly-Arg-p-NA.HCl as substrate preincubated for 15 mins prior substrate addition measured for 10 mins by spectrophotometry.

Chain of Plasminogen (P00747 97-580 limits assumed): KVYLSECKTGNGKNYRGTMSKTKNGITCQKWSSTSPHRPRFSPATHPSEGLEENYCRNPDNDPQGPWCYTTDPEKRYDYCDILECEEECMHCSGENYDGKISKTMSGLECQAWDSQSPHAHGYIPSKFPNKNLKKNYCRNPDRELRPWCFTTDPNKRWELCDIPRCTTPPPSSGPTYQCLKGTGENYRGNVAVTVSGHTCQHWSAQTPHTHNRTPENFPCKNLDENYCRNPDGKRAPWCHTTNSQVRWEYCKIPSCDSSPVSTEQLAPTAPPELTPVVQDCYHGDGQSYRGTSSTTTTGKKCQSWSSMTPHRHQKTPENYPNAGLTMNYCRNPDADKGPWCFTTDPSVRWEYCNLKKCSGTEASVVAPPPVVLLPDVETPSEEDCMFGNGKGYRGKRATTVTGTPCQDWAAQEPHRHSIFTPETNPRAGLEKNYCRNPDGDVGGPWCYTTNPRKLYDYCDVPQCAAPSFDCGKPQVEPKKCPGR
Chain of Plasminogen (P00747 581-810 limits assumed): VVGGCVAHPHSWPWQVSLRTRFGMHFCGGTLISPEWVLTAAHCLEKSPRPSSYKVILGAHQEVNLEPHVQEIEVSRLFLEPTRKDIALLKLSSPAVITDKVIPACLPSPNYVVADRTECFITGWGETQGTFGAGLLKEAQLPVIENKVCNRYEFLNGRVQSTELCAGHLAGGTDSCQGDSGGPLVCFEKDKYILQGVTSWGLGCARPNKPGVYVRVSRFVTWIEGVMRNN
Chain of Tissue-type plasminogen activator (P00750 whole entry): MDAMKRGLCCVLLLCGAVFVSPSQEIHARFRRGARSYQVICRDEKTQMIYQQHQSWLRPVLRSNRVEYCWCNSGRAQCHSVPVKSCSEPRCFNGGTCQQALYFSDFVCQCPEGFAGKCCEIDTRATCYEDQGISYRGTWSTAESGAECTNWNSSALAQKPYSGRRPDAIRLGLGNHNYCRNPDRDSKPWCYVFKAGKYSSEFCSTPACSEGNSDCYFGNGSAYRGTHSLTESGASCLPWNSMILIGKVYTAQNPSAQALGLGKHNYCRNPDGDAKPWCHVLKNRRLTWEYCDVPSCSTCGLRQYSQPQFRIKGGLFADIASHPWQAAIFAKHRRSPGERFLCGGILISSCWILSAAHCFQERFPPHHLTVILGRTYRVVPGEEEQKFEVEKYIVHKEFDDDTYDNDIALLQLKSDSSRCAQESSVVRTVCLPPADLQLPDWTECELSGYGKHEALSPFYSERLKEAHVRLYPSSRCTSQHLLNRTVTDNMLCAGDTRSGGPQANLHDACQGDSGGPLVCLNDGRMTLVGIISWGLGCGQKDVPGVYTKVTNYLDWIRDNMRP

By IC50 is commonly meant the midpoint of a concentration-inhibition curve. As usually defined, the Ki is a dissociation constant, usually derived from enzyme kinetics or from competition with a known ligand. For `N=C(N)c1ccc2cc(C(=O)Nc3ccccc3)ccc2c1`, the IC50 in assay [1] was found to be 13 µM; in assay [2] it was 125 µM; on Prothrombin, 56 µM; at Plasminogen, 22 µM. Further, the inhibition constant (Ki) in assay [3] stood at 1.9 µM.
Take `CCOC(=O)N1CCN(C(=O)[C@H](Cc2cccc(C(=N)N)c2)NS(=O)(=O)c2c(C(C)C)cc(C(C)C)cc2C(C)C)CC1`: in assay [2], the Ki was 4.9 µM.
`COc1cc(NC(=O)c2ccc3cc(C(=N)N)ccc3c2)cc(OC)c1`: the half-inhibitory concentration (IC50) in assay [1] is 2.6 µM; in assay [2], greater than 62 µM; on Prothrombin, greater than 62 µM; at Plasminogen, 13 µM.
In the case of `C[C@H](NC(=O)[C@@H](CO)NS(=O)(=O)Cc1ccccc1)C(=O)NCc1ccc(C(=N)N)cc1`, the Ki is 7.4 µM in assay [2] and 0.1 µM on Prothrombin.
On to `COc1ccc2cc(S(=O)(=O)Nc3ccc(-c4cccc(C(F)(F)F)c4)cc3)ccc2c1`, for which the IC50 in assay [1] came to 4.1 µM; in assay [2] it was 13 µM.
For the compound `N=C(N)c1ccc(/C=C2/N=C(c3ccccc3)OC2=O)cc1`, the IC50 in assay [1] is 0.2 µM; in assay [2], greater than 100 µM; on Prothrombin it was greater than 100 µM; against Plasminogen, greater than 100 µM.
With `N#Cc1ccc2cc(C(=O)Nc3ccccc3)ccc2c1`, in assay [1], the IC50 is greater than 62 µM.
Consider `O=C(Nc1ccccc1)c1ccc2ccccc2c1`, for which the IC50 in assay [1] is greater than 62 µM.
The same measure, in the same setting: as for `O=C(Nc1ccccc1)c1ccc2cc(Br)ccc2c1`, the figure is greater than 62 µM.
With `Nc1ccc2cc(C(=O)Nc3ccccc3)ccc2c1`, the concentration for half-maximal inhibition (IC50) in assay [1] was greater than 62 µM.
In assay [1], `COc1ccc2cc(C(=O)Nc3ccccc3)ccc2c1` displayed an IC50 greater than 62 µM.
Same read-out and setting: for `COC(=O)c1ccc2cc(C(=O)Nc3ccccc3)ccc2c1` the value was greater than 62 µM; for `O=C(O)c1ccc2cc(C(=O)Nc3ccccc3)ccc2c1`, greater than 62 µM.
Take `NC(=O)c1ccc2cc(C(=O)Nc3ccccc3)ccc2c1`: the IC50 in assay [4] stood at 15 µM.
`COc1cc(NC(=O)c2ccc3cc(C(N)=O)ccc3c2)cc(OC)c1` came in with an IC50 in assay [1] of 30 µM.
With `NCc1ccc(NC(=O)c2ccc3cc(C(N)=O)ccc3c2)cc1`, the midpoint of inhibition in assay [1], the IC50, lay at 45 µM.
On to `COC(=O)c1cccc(-c2ccc(NC(=O)c3ccc4ccccc4c3)cc2)c1`, for which, in assay [1], half-maximal inhibition (IC50) required 16 µM.
The compound `COc1cccc(-c2ccc(NC(=O)c3ccc4ccccc4c3)cc2)c1` returned an IC50 in assay [1] of 9.8 µM.
In the case of `COC(=O)c1cccc(-c2ccc(NC(=O)c3ccc4cc(C(N)=O)ccc4c3)cc2)c1`, the IC50 in assay [1] was 3.6 µM; in assay [2], 11 µM; on Prothrombin it was greater than 125 µM; on Plasminogen it was greater than 125 µM.
Consider `COc1cccc(-c2ccc(NC(=O)c3ccc4cc(C(N)=O)ccc4c3)cc2)c1`, for which the IC50 in assay [1] was 2.9 µM; in assay [2], 5.7 µM; at Prothrombin, greater than 62 µM; on Plasminogen, 12 µM.
As to `NC(=O)c1ccc2cc(C(=O)Nc3ccc(-c4cccc(C(F)(F)F)c4)cc3)ccc2c1`, the IC50 in assay [4] is 2.4 µM; in assay [2], 3.4 µM; on Prothrombin, greater than 62 µM; on Plasminogen, 6.3 µM.
In turn, `NC(=O)c1ccc2cc(C(=O)Nc3ccc(-c4cccc(Cl)c4)cc3)ccc2c1` gave an IC50 in assay [1] of 8.1 µM.
On to `COc1ccc(-c2ccc(NC(=O)c3ccc4cc(C(N)=O)ccc4c3)cc2OC)cc1`, for which the IC50 in assay [1] worked out at 6.4 µM; in assay [2], 9.7 µM.
Consider `COC(=O)c1cccc(-c2ccc(NC(=O)c3ccc4cc(C(=O)OC)ccc4c3)cc2)c1`, for which the IC50 in assay [1] worked out at 14 µM.
`COc1cccc(-c2ccc(NC(=O)c3ccc4cc(C#N)ccc4c3)cc2)c1` gave an IC50 in assay [1] of 20 µM.
`COC(=O)c1cccc(-c2ccc(NC(=O)c3ccc4cc(C#N)ccc4c3)cc2)c1`: inhibition in assay [1] was half-maximal at 9 µM (IC50).
As for `N#Cc1ccc2cc(C(=O)Nc3ccc(-c4cccc(C(=O)O)c4)cc3)ccc2c1`, the 50% inhibitory concentration (IC50) in assay [1] was greater than 250 µM.
`COC(=O)c1cccc(-c2ccc(NC(=O)c3ccc4cc(OC)ccc4c3)cc2)c1`: the concentration for half-maximal inhibition (IC50) in assay [1] is 4 µM; in assay [2], 8.4 µM; on Prothrombin, greater than 62 µM; at Plasminogen, 4 µM.
As to `COc1cccc(-c2ccc(NC(=O)c3ccc4cc(OC)ccc4c3)cc2)c1`, the IC50 was 4 µM in assay [1], 21 µM in assay [2], greater than 62 µM against Prothrombin and 20 µM against Plasminogen.
Turning to `COc1ccc2cc(C(=O)Nc3ccc(-c4cccc([N+](=O)[O-])c4)cc3)ccc2c1`, the IC50 was 2.6 µM in assay [1], 8.6 µM in assay [2], greater than 62 µM against Prothrombin and 31 µM on Plasminogen.
With `COc1ccc2cc(C(=O)Nc3ccc(-c4cccc(C(F)(F)F)c4)cc3)ccc2c1`, the IC50 in assay [4] is 2.1 µM; in assay [2], 5.3 µM; against Prothrombin it was greater than 62 µM; against Plasminogen, 6.5 µM.
In assay [1], `COc1ccc(-c2ccc(NC(=O)c3ccc4cc(OC)ccc4c3)cc2)cc1` had an IC50 of 12 µM.
In assay [1], `COc1ccc2cc(C(=O)Nc3ccc(-c4ccc(OC)c(OC)c4)cc3)ccc2c1` came in with an IC50 of 31 µM.
In assay [1], `COc1ccc(-c2ccc(NC(=O)c3ccc4cc(OC)ccc4c3)cc2OC)cc1` gave an IC50 greater than 31 µM.
In assay [1], `COC(=O)c1cccc(-c2ccc(NC(=O)c3ccc4cc(Cl)ccc4c3)cc2)c1` yielded an IC50 of 7 µM.
As for `COC(=O)c1cccc(-c2ccc(NC(=O)c3ccc4cc(Br)ccc4c3)cc2)c1`, half-maximal inhibition in assay [1] (IC50) was put at 11 µM.
As to `COC(=O)c1cccc(-c2ccc(NC(=O)c3ccc4cc(N)ccc4c3)cc2)c1`, the IC50 in assay [1] is 31 µM.
For the compound `COC(=O)c1cccc(-c2ccc(NS(=O)(=O)c3ccc4ccccc4c3)cc2)c1`, half-maximal inhibition in assay [1] (IC50) was put at 16 µM.
In the case of `COC(=O)c1ccc(-c2ccc(NS(=O)(=O)c3ccc4ccccc4c3)cc2)cc1`, the IC50 in assay [1] is 9.8 µM.
In turn, `COc1cccc(-c2ccc(NS(=O)(=O)c3ccc4ccccc4c3)cc2)c1` displayed a 50% inhibitory concentration (IC50) in assay [1] of 31 µM.
In assay [1], `COc1ccc2cc(S(=O)(=O)Nc3ccc(-c4ccccc4)cc3)ccc2c1` displayed an IC50 of 31 µM.
Regarding `COC(=O)c1cccc(-c2ccc(NS(=O)(=O)c3ccc4cc(OC)ccc4c3)cc2)c1`, the IC50 in assay [4] was 2.8 µM; in assay [2] it was 26 µM; on Prothrombin it was greater than 62 µM; against Plasminogen, greater than 62 µM.
In assay [1], `COc1ccc2cc(S(=O)(=O)Nc3ccc(-c4cccc(C(N)=O)c4)cc3)ccc2c1` came in with an IC50 greater than 62 µM.
Consider `COc1ccc2cc(S(=O)(=O)Nc3ccc(-c4cccc(F)c4)cc3)ccc2c1`, for which the IC50 in assay [1] was greater than 62 µM.
`COc1ccc2cc(S(=O)(=O)Nc3ccc(-c4cccc(Cl)c4)cc3)ccc2c1` showed a concentration for half-maximal inhibition (IC50) in assay [1] greater than 62 µM.
In assay [1], `COc1cccc(-c2ccc(NS(=O)(=O)c3ccc4cc(OC)ccc4c3)cc2)c1` returned an IC50 of 19 µM.
Regarding `COc1ccc2cc(S(=O)(=O)Nc3ccc(-c4cccc([N+](=O)[O-])c4)cc3)ccc2c1`, in assay [1], the IC50 amounted to 6.9 µM.
`COc1ccc2cc(S(=O)(=O)Nc3ccc(-c4cccc(N)c4)cc3)ccc2c1` displayed an IC50 in assay [1] of 62 µM.
On the same count and under the same terms, for `COC(=O)c1ccc(-c2ccc(NS(=O)(=O)c3ccc4cc(OC)ccc4c3)cc2)cc1` the value was 16 µM; for `COc1ccc(-c2ccc(NS(=O)(=O)c3ccc4cc(OC)ccc4c3)cc2)cc1`, 23 µM; for `COc1ccc2cc(S(=O)(=O)Nc3ccc(-c4ccc(OC)c(OC)c4)cc3)ccc2c1`, 8 µM.
Regarding `COc1ccc(-c2ccc(NS(=O)(=O)c3ccc4cc(OC)ccc4c3)cc2OC)cc1`, the IC50 in assay [1] worked out at 8 µM.
Regarding `[H]/N=C(\N)c1ccc2cc(C(=O)Nc3ccc(CN)cc3)ccc2c1`, the IC50 (in assay [2]; at Prothrombin; at Plasminogen) was greater than 62 µM each time.
